# Measured values: the EternaBench riboswitch data
# Test system: MS2 coat protein
# Experiment: apparent Kd, MS2 coat protein; higher = weaker binding; RNA-MaP array; FMN 200 µM where present
# In short: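 SNAP-549-labelled MS2 coat protein, doubled from 0.7 or 1.5 nM to 3 µM, was titrated over designs transcribed by stalled E. coli RNA polymerase on Illumina sequencing-chip clusters. Titrations were run without and then with constant ligand in 100 mM Tris-HCl pH 7.5, 80 mM KCl, 4 mM MgCl2, BSA, DTT, yeast tRNA and Tween-20. The apparent Kd is the median of filtered per-cluster fits to green signal normalised to red-channel RNA signal and control-cluster median Fmax.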
# [1] = designed as: ON switch for flavin mononucleotide, no ligand
# [2] = ligand present: flavin mononucleotide, designed as: ON switch for flavin mononucleotide
# [3] = designed as: OFF switch for flavin mononucleotide, no ligand
# [4] = ligand present: flavin mononucleotide, designed as: OFF switch for flavin mononucleotide
sequence,measurement,setting,value
GAGUUACAUGAGGAUCACCCAUGUUGUUGUGGAUAAGGAUAUAUGGUAGGAAGAGGAAUGAUAGAAGGUAUUAGGG,apparent Kd,[1],46.2 nM
same,apparent Kd,[2],40 nM
UGGAUGUGGGUUCCACAUGAGGAUCACCCAUGUACCGAUGAGAGAAGGCACUCUAGUACCUAGAGUGAGGAUAUCUACAUUCAA,apparent Kd,[3],4.32 nM
same,apparent Kd,[4],9.75 nM
AUACAUGAGGAUCACCCAUGUUACUGGGUCUAUAUAGAACGUAGAAGGAUGUAUUGAAGAAGAUCAUAGGAUAUACUUUAUAGU,apparent Kd,[3],49.9 nM
same,apparent Kd,[4],38.9 nM
GUGGCACAUGAGGAUCACCCAUGUCAGGAUAUCGCGUGUUUUUUUUCGGCCGCGCGCGCGAGAAGGGACGUCUU,apparent Kd,[3],27.1 nM
same,apparent Kd,[4],29.8 nM
UCGCCAGGUACAGGAUAUGUGGAUCGGUCAAGUAACUCGCCGAACAUGAGGAUCACCCAUGUAUCACAGAAGGGUGCCUCAAAG,apparent Kd,[1],223 nM
same,apparent Kd,[2],10.8 nM
UGUUGUAUUACAGGAUAUCUAUUAUUUUUUUUUAGAGAAGGGUAUUCACAUGAGGAUCACCCAUGUAUAUACGAGGAAGUUGUG,apparent Kd,[1],59.8 nM
same,apparent Kd,[2],62 nM
CGAUAACAUAGUUAUCCGUAGCGAACAUGAGGAUCACCCAUGUAGGAUAUGUUACUAAACUAGUAACAGAAGGACAUGAGUAUU,apparent Kd,[3],154 nM
same,apparent Kd,[4],407 nM
GAGACGUCAGGAUAUCUGAUGUCUAACUUCGGUUAGACAUCAGAGAAGGGACAUGAGGAUCACCCAUGUCUCAG,apparent Kd,[3],15.9 nM
same,apparent Kd,[4],13.9 nM
GGUUGUCAUCGUCAUCCUUUCUGUACAUGAGGAUCACCCAUGUAGGAUAUGCUGCUCUCGGUGUGGCAGAAGGGCGUGUGUCUU,apparent Kd,[3],34.2 nM
same,apparent Kd,[4],37.6 nM
CGCAAGUAUACAUGAGGAUCACCCAUGUCAGAAAGGGUAAUCAGAAGGUACUAUUAGAGAUAGAGUAAGGAUAUGAAAUUUGCG,apparent Kd,[1],718 nM
same,apparent Kd,[2],138 nM
UGUCGGAGCAGAGGAUAUUACAUGAGGAUCACCCAUGUAUGAACCAAUAGCUGGAAACAGCAAUGUAAGAAGGCUGCUCCGACG,apparent Kd,[3],12.9 nM
same,apparent Kd,[4],157 nM
CGGGCUGCUGUGAGGAUAUGCCUGUGGGUGCGUGGGUAGAAGGCACAUGAGGAUCACCCAUGUCCUGCGGCUCG,apparent Kd,[3],736 nM
same,apparent Kd,[4],537 nM
AUACUGAGCGUAAGUUACCUGAACAUGAGGAUCACCCAUGUGGAGGAUAUUGACCUAGCAAAGCUCGAGAAGGCCACUGGGAUG,apparent Kd,[3],24.8 nM
same,apparent Kd,[4],19.1 nM
GGAUAGGACAGAGGAUAUACGUGCAAGAGAUACUAGCAAAAUUUCCUCACAUGAGGAUCACCCAUGUAGAAGGCUGUCCUAUCG,apparent Kd,[3],57.4 nM
same,apparent Kd,[4],331 nM
GGGCCGCUACGCCGGCUCCACGCACAGGAUAUGCAGUUACAUGAGGAUCACCCAUGUGGCCAUGUGCAGAAGGGUGGUUCGCGA,apparent Kd,[1],85.3 nM
same,apparent Kd,[2],28.6 nM
UUGUUAUGUGUAGGAUAUGCAUAUUAUUAUUAUGCAGAAGGACAUGAGGAUCACCCAUGUGUAUUAUUAUUAUAUAUUAUAUAU,apparent Kd,[3],23.9 nM
same,apparent Kd,[4],35.9 nM
CGGGUAUAUCGAGGAUAUAAGUCUAGGACAUGAGGAUCACCCAUGUAUGUCUUAGAAGGCGAUAUACCCAGCCUGUUACAGGCA,apparent Kd,[1],31 nM
same,apparent Kd,[2],6.37 nM
GGUGCGUAUGUGAGGAUAUGCUGGUCCUUGGCUCGGCAGAAGGCACAUGAGGAUCACCCAUGUGGUGUCGUUCC,apparent Kd,[3],52.5 nM
same,apparent Kd,[4],222 nM
AUCAGCUCGUCAGGAUAUACAUCACUGCUUCGGCAGUGUAUUAAGGUCACAUGAGGAUCACCCAUGUAGAAGGGACGAGCUGAU,apparent Kd,[3],21.2 nM
same,apparent Kd,[4],142 nM
CUGUUCGGUGUAGGAUAUGCAUAUUCCCAUUAUGCAGAAGGACAUGAGGAUCACCCAUGUAUGUUAUUAUCAUGUGUUACAUGC,apparent Kd,[3],38.2 nM
same,apparent Kd,[4],90.2 nM
CGCAACAUGAGGAUCACCCAUGUUCGCGGGCAAUUUUAGUGCAGAAGGGACAACGAAACGUAGGGUCAGGAUAUGCAUGUGCGC,apparent Kd,[1],5.26 nM
same,apparent Kd,[2],5.17 nM
AUUCCCAACCAGAAGGACAUGAGGAUCACCCAUGUAGGAUAUGGGUGGGUGACCCGAACUUGGACGACAUCACAAUUCUCACAC,apparent Kd,[1],55.6 nM
same,apparent Kd,[2],9.49 nM
UGGACUGGGCAGAAGGGACAUGAGGAUCACCCAUGUCUUGGGCUACUUCAGUCAGGAUAUGCCCAUUGAAUAUCCGUGCAACAA,apparent Kd,[3],15.4 nM
same,apparent Kd,[4],76.9 nM
UAUAACUAACAGAAGGGUAUUUGGGAUCAUUAUUAGGAGGAAAUACUAUACAGGAUAUGUAAUACAUGAGGAUCACCCAUGUUC,apparent Kd,[1],20 nM
same,apparent Kd,[2],15.7 nM
GGGCCCGGAGGAUAUACAUGAGGAUCACCCAUGUAUUUGGGCCCUAUUGGGCCCGGGUGUAGAAGGCCGGGUUU,apparent Kd,[3],15.7 nM
same,apparent Kd,[4],21.4 nM
UUUUAGGCAGGAUAUACAUGAGGAUCACCCAUGUAAAUUUUUCGUUUAACUUGAAUGUGUAGAAGGGCCAUAUU,apparent Kd,[3],20.5 nM
same,apparent Kd,[4],21.4 nM
GGUCCAUUAUGAGGAUAUGGCACCUUAUUGGUGCCAGAAGGCAUAUGUCUUCACAUGAGGAUCACCCAUGUAAUAAAUUGGACC,apparent Kd,[1],17.4 nM
same,apparent Kd,[2],19.5 nM
UAAUAAUUAUGAGGAUAUAUACAACAUGAGGAUCACCCAUGUACCCAUGUAGUAGAAGGCAUAUUUUUAUUUAAUAAUAUAAUU,apparent Kd,[1],79.4 nM
same,apparent Kd,[2],33.9 nM
GCGGUAUUGUAAGGAUAUACUCUGUGAUGAAGAGUAGAAGGUACUUACAUGAGGAUCACCCAUGUUUUUCGUAAAAGUUACCGC,apparent Kd,[1],16.2 nM
same,apparent Kd,[2],10.6 nM
GCGCGCGCAGGAUAUACAUGAGGAUCACCCAUGUAGCGCGCGCGUAUUUGUGUGUGUUGUAGAAGGGUGUGUGU,apparent Kd,[3],20 nM
same,apparent Kd,[4],18.2 nM
CCGGAAAUAGAGGAUAUAGGACUGGAUACAGUCCUAGAAGGCUAUACAUGAGGAUCACCCAUGUGUCCUACCGG,apparent Kd,[3],15.7 nM
same,apparent Kd,[4],44 nM
AACUGACGACGUCAGUUGCGUAGGCAGGAUAUACAUGAGGAUCACCCAUGUGCAUGAUGCUACGAGUAGAAGGGCCGAGGCGAU,apparent Kd,[3],6.15 nM
same,apparent Kd,[4],11.2 nM
ACUUUACGAGGAUAUACUGUCGGGCCUCGGGCAUACAUACGACAUGAGGAUCACCCAUGUAGAAGGCGUUUACU,apparent Kd,[3],33.6 nM
same,apparent Kd,[4],61.1 nM
CAUGUCCUCGCAGGAUAUGCUGGACUUUGUCCAGCAGAAGGGUGAUAACAUGAGGAUCACCCAUGUGGACAUGAUAUAUUUAAU,apparent Kd,[1],28.1 nM
same,apparent Kd,[2],1720 nM
UGUCACGUAGUAGGAUAUGACAUGAGGAUCACCCAUGUUAACUCUAACCUCGAGGAUCGUCAUGGUCAGAAGGACUCAGACAAG,apparent Kd,[3],209 nM
same,apparent Kd,[4],75.9 nM
CCGUCCCGGCUGCAGCUCGGUAACAUGAGGAUCACCCAUGUCAAGGAUAUAACCAUACUCGAUCGUUAGAAGGUGACAGGGUCC,apparent Kd,[3],175 nM
same,apparent Kd,[4],107 nM
GACGUUGGAGGAUAUACACGAGUGCUCAGUUGGCCCGGUCGACAUGAGGAUCACCCAUGUAGAAGGCCGACACU,apparent Kd,[3],17.6 nM
same,apparent Kd,[4],22.8 nM
CCUGUAAUCCUAUAGGCUUGUUACAUGAGGAUCACCCAUGUCAAGGAUAUAACGUUAAGCUCAUGUUAGAAGGUGACAUGUGGU,apparent Kd,[3],164 nM
same,apparent Kd,[4],58.6 nM
AUUAUGCAGCAGGAUAUCGAUCCGCGGUAUGAUCGAGAAGGGCUGACAUGAGGAUCACCCAUGUGCGUCCUAGG,apparent Kd,[3],39.8 nM
same,apparent Kd,[4],147 nM
AUGCUUCACACAGGAUAUACAUGAGGAUCACCCAUGUGUCCUCCGUAGCUGACACGAGCUACGCUGUAGAAGGGUGUGAAGCAU,apparent Kd,[3],234 nM
same,apparent Kd,[4],223 nM
CGUGAACAUGAGGAUCACCCAUGUGAAAAACGUAGAGGAUAUGUCACAUGAGUGUAAAAGACAGAAGGCUAUCGUG,apparent Kd,[1],151 nM
same,apparent Kd,[2],27.1 nM
ACAUGAGGAUCACCCAUGUGUGCAUAGGAUAUUGUGGAUUAGGGAUGUUUUUUUGGAUUUGCCUACAAGAAGGAUGAAAGUGUU,apparent Kd,[1],14.3 nM
same,apparent Kd,[2],12.6 nM
UACAUGAGGAUCACCCAUGUUUUGUCGUGUAUGGUAUUUAUCUAGGAUAUCAAUUUAGUUAAUUAUGAGAAGGAGAAUAUUAAU,apparent Kd,[3],39.1 nM
same,apparent Kd,[4],39 nM
AGCUGGUGACAGCAAGAAAGUUCACAUGAGGAUCACCCAUGUAGAAGGCUGUACGGUUACCGUACAGAGGAUAUACAUAGAAAG,apparent Kd,[3],19.9 nM
same,apparent Kd,[4],31.5 nM
UAGAAGUCAGGAUAUGCUGCUCGUCACUUGCGUGAUGAGUAGCAGAAGGGACAUGAGGAUCACCCAUGUAAAGC,apparent Kd,[3],48.8 nM
same,apparent Kd,[4],54.3 nM
UGUUGUAUUACAGGAUAUCUAUUAUUUUUAAUUAGAGAAGGGUAUUCACAUGAGGAUCACCCAUGUAUAUACGAGGAAGUUGUG,apparent Kd,[1],35.2 nM
same,apparent Kd,[2],35.8 nM
GUAGAGUAAGGAUAUGGUGAAUAGGAUAGAAUGGUUAGAAACCAGAAGGUACAUGAGGAUCACCCAUGUAAUGU,apparent Kd,[3],21 nM
same,apparent Kd,[4],21.1 nM
UUCUGUGUGUGCUAGGGCUGCACAUGAGGAUCACCCAUGUACAGAAGGUGGACACGCACUGUGGCCAAGGAUAUGUAACAUGUU,apparent Kd,[3],11.2 nM
same,apparent Kd,[4],36.2 nM
CGUUGUUCCGCAGGAUAUGCAUUGGAUUACAAUGCAGAAGGGCGAUUACAUGAGGAUCACCCAUGUGUGGACAAUAAGGAAGAG,apparent Kd,[1],1490 nM
same,apparent Kd,[2],142 nM
UAAAUGUGAGGAUAUCAGGUGUGCUAGCAUACUGGUACAUCUGAGAAGGCACAUGAGGAUCACCCAUGUUCCUU,apparent Kd,[3],16.8 nM
same,apparent Kd,[4],52.4 nM
GGUACUCAAAGAGUACUGUUUUGAACAUGAGGAUCACCCAUGUAGGAUAUGCGAGUUUUGAAUUUGCAGAAGGACAUUUUUAGC,apparent Kd,[3],17.2 nM
same,apparent Kd,[4],18.9 nM
AAUUUAAUACAUGAGGAUCACCCAUGUAAAUUAAUUAAGAUCUAGGAUAUCAGCUCGAUUAGAGCUGAGAAGGAGAUCACAUGU,apparent Kd,[1],16.6 nM
same,apparent Kd,[2],13.2 nM
CCUUAGUCAGGAUAUACAUGAGGAUCACCCAUGUAAAAUUUUAAUUUAAUUUUAAGGUGUAGAAGGGACCACCC,apparent Kd,[3],26.3 nM
same,apparent Kd,[4],22.6 nM
AAUAAUUAGUAAGGAUAUACUAGCGAUUAGCUUGUAGAAGGUACAGUCUUAUGUAUAACAUGUUAACAUGAGGAUCACCCAUGU,apparent Kd,[1],68.9 nM
same,apparent Kd,[2],29.3 nM
ACGUAUCAUGUAGGAUAUGACCCAGGAAACUGGUCAGAAGGACAUGAGGAUCACCCAUGUAGAGUAUGUUAGGAUGACGUAUGC,apparent Kd,[3],138 nM
same,apparent Kd,[4],188 nM
